# Measured values from ChEMBL document CHEMBL1139657, “Isothiazoloquinolones containing functionalized aromatic hydrocarbons at the 7-position: synthesis and in vitro activity of a series of potent antibacterial agents with diminished cytotoxicity in human cells” (Bioorg Med Chem Lett, 2006).
# Experiments:
# Staphylococcus aureus [1] = test: Antimicrobial activity against Staphylococcus aureus ATCC 29213; assay type: functional
# In short: (§1)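 MIC taken as lowest concentration giving no visible bacterial growth after incubation at 37 °C for 18–24 h.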
# DNA gyrase = DNA gyrase (Escherichia coli, UniProt P0AES4+P0AES6); test: Inhibitory activity against wild type Escherichia coli gyrase; assay type: protein-complex assay
# Staphylococcus aureus [2] = test: Antimicrobial activity against methicillin-resistant Staphylococcus aureus 700699; assay type: functional
# In short: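 MIC taken as the lowest compound concentration preventing visible bacterial growth after incubation at 37 °C for 18–24 h.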
# [3] = biological target: DNA topoisomerase 4 subunit A (Staphylococcus aureus, UniProt P0C1U9); test: Inhibitory activity against wild type Staphylococcus aureus topoisomerase 4
# Sequence of DNA topoisomerase 4 subunit A (P0C1U9 whole entry): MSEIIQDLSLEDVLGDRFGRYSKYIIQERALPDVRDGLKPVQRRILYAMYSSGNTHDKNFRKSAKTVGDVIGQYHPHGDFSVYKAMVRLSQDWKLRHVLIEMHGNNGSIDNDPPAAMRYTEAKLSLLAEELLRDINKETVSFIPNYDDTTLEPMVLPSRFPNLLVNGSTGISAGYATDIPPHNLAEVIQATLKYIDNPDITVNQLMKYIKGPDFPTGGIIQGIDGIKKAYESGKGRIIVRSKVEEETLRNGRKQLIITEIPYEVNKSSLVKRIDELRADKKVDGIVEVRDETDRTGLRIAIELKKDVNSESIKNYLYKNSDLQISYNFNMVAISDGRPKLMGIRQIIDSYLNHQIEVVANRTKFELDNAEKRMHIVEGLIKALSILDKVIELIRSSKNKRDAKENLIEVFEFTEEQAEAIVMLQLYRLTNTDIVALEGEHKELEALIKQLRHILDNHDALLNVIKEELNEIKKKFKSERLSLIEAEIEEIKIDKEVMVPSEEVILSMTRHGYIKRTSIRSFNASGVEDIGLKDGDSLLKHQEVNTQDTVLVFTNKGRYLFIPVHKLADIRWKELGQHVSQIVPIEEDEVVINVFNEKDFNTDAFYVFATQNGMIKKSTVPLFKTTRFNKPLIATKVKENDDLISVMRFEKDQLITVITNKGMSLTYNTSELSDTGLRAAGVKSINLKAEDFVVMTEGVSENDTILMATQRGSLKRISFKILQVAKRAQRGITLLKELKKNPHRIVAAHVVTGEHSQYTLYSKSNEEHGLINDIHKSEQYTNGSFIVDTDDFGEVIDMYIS
# HEp-2 = test: Cytotoxicity against human Hep2 laryngeal carcinoma cell line; assay type: functional
# Escherichia coli = test: Antimicrobial activity against Escherichia coli ATCC 25922; assay type: functional; in short: as §1
# [4] = biological target: DNA topoisomerase II (Homo sapiens) (UniProt P11388+Q02880); test: Inhibitory activity against human topoisomerase 2; assay type: protein assay
SMILES,MIC (Staphylococcus aureus [1]),IC50 (DNA gyrase),MIC (Staphylococcus aureus [2]),IC50 [3],CC50 (HEp-2),MIC (Escherichia coli),EC2 [4]
COc1c(N2CCNC(C)C2)c(F)cc2c(=O)c(C(=O)O)cn(C3CC3)c12 (stereo not given) [GATIFLOXACIN],0.125 µg/mL,0.5 µM,8 µg/mL,1.2 µM,67 µM,0.015 µg/mL,–
O=c1[nH]sc2c1c(=O)c1cc(F)c(-c3cccc(CO)c3)cc1n2C1CC1,0.008 µg/mL,0.5 µM,2 µg/mL,8.2 µM,–,0.125 µg/mL,–
NCC(=O)Nc1ccc(-c2cc3c(cc2F)c(=O)c2c(=O)[nH]sc2n3C2CC2)cc1,0.25 µg/mL,–,64 µg/mL,–,> 75 µM,1 µg/mL,–
Nc1ccc(-c2cc3c(cc2F)c(=O)c2c(=O)[nH]sc2n3C2CC2)cc1,0.004 µg/mL,0.3 µM,0.5 µg/mL,12 µM,34 µM,0.06 µg/mL,–
N#CCc1ccc(-c2cc3c(cc2F)c(=O)c2c(=O)[nH]sc2n3C2CC2)cc1,0.002 µg/mL,–,0.5 µg/mL,–,84 µM,0.02 µg/mL,–
O=c1[nH]sc2c1c(=O)c1cc(F)c(-c3ccccc3F)cc1n2C1CC1,0.015 µg/mL,–,8 µg/mL,–,> 100 µM,0.125 µg/mL,–
O=c1[nH]sc2c1c(=O)c1cc(F)c(-c3cccc(O)c3)cc1n2C1CC1,0.004 µg/mL,0.2 µM,0.25 µg/mL,1.6 µM,> 100 µM,0.06 µg/mL,–
O=c1[nH]sc2c1c(=O)c1cc(F)c(-c3cccc(F)c3)cc1n2C1CC1,0.004 µg/mL,1 µM,1 µg/mL,7.2 µM,96 µM,0.125 µg/mL,> 150 µM
Cc1cc(-c2cc3c(cc2F)c(=O)c2c(=O)[nH]sc2n3C2CC2)cc(C)c1O,0.001 µg/mL,–,2 µg/mL,–,–,0.125 µg/mL,–
O=c1[nH]sc2c1c(=O)c1cc(F)c(-c3ccc(F)cc3)cc1n2C1CC1,0.03 µg/mL,–,32 µg/mL,–,> 100 µM,0.25 µg/mL,–
O=C(O)c1cn(C2CC2)c2cc(N3CCNCC3)c(F)cc2c1=O [CIPROFLOXACIN],0.25 µg/mL,–,32 µg/mL,–,> 100 µM,–,–
NCc1cccc(-c2cc3c(cc2F)c(=O)c2c(=O)[nH]sc2n3C2CC2)c1,0.015 µg/mL,0.1 µM,2 µg/mL,0.2 µM,8 µM,0.015 µg/mL,–
COc1c(N2C[C@@H]3CCCN[C@@H]3C2)c(F)cc2c(=O)c(C(=O)O)cn(C3CC3)c12 [MOXIFLOXACIN],0.06 µg/mL,–,2 µg/mL,–,> 100 µM,0.015 µg/mL,–
O=c1[nH]sc2c1c(=O)c1cc(F)c(-c3ccc(C4CCCCN4)cc3)cc1n2C1CC1 (stereo not given),0.125 µg/mL,1 µM,4 µg/mL,2.6 µM,4 µM,0.25 µg/mL,–
NCCc1ccc(-c2cc3c(cc2F)c(=O)c2c(=O)[nH]sc2n3C2CC2)cc1,0.02 µg/mL,–,> 64 µg/mL,–,11 µM,0.06 µg/mL,–
N#Cc1ccccc1-c1cc2c(cc1F)c(=O)c1c(=O)[nH]sc1n2C1CC1,0.125 µg/mL,–,> 64 µg/mL,–,> 85 µM,2 µg/mL,–
CC(=O)c1cccc(-c2cc3c(cc2F)c(=O)c2c(=O)[nH]sc2n3C2CC2)c1,0.004 µg/mL,–,2 µg/mL,–,> 100 µM,0.125 µg/mL,–
N#Cc1cccc(-c2cc3c(cc2F)c(=O)c2c(=O)[nH]sc2n3C2CC2)c1,0.001 µg/mL,–,0.125 µg/mL,–,> 100 µM,0.03 µg/mL,–
NCc1ccc(-c2cc3c(cc2F)c(=O)c2c(=O)[nH]sc2n3C2CC2)cc1,0.03 µg/mL,0.1 µM,8 µg/mL,1.5 µM,4 µM,0.015 µg/mL,–

SMILES,MIC (Staphylococcus aureus [1]),IC50 (DNA gyrase),MIC (Staphylococcus aureus [2]),IC50 [3],CC50 (HEp-2),MIC (Escherichia coli),EC2 [4]
COc1cc(-c2cc3c(cc2F)c(=O)c2c(=O)[nH]sc2n3C2CC2)ccc1O,0.001 µg/mL,–,0.125 µg/mL,–,4 µM,0.06 µg/mL,–
O=c1[nH]sc2c1c(=O)c1cc(F)c(-c3cccc(C4CCCCN4)c3)cc1n2C1CC1 (stereo not given),0.06 µg/mL,0.7 µM,8 µg/mL,2.7 µM,4 µM,0.125 µg/mL,–
O=c1[nH]sc2c1c(=O)c1cc(F)c(-c3ccc(CO)cc3)cc1n2C1CC1,0.004 µg/mL,0.9 µM,4 µg/mL,41 µM,25 µM,0.06 µg/mL,–
CC(=O)Nc1cccc(-c2cc3c(cc2F)c(=O)c2c(=O)[nH]sc2n3C2CC2)c1,0.004 µg/mL,–,64 µg/mL,–,–,0.125 µg/mL,–
CO/N=C1\CN(c2nc3c(cc2F)c(=O)c(C(=O)O)cn3C2CC2)CC1CN (stereo not given) [GEMIFLOXACIN],0.03 µg/mL,0.5 µM,2 µg/mL,0.3 µM,46 µM,0.015 µg/mL,–
COc1ccccc1-c1cc2c(cc1F)c(=O)c1c(=O)[nH]sc1n2C1CC1,0.125 µg/mL,–,32 µg/mL,–,> 84 µM,2 µg/mL,–
CN(C)c1cccc(-c2cc3c(cc2F)c(=O)c2c(=O)[nH]sc2n3C2CC2)c1,0.06 µg/mL,–,32 µg/mL,–,> 100 µM,2 µg/mL,–
O=c1[nH]sc2c1c(=O)c1cc(F)c(-c3ccc(O)cc3)cc1n2C1CC1,0.004 µg/mL,0.8 µM,0.125 µg/mL,25 µM,8 µM,0.03 µg/mL,15 µM
O=c1[nH]sc2c1c(=O)c1cc(F)c(N3CCNCC3)cc1n2C1CC1,0.05 µg/mL,0.1 µM,4 µg/mL,0.5 µM,7 µM,0.004 µg/mL,20 µM
COc1ccc(-c2cc3c(cc2F)c(=O)c2c(=O)[nH]sc2n3C2CC2)cc1,0.015 µg/mL,–,2 µg/mL,–,91 µM,0.125 µg/mL,–
O=c1[nH]sc2c1c(=O)c1cc(F)c(-c3ccccc3)cc1n2C1CC1,0.004 µg/mL,–,16 µg/mL,–,> 100 µM,0.06 µg/mL,–
Nc1ccccc1-c1cc2c(cc1F)c(=O)c1c(=O)[nH]sc1n2C1CC1,0.03 µg/mL,–,64 µg/mL,–,46 µM,0.125 µg/mL,–
COc1cccc(-c2cc3c(cc2F)c(=O)c2c(=O)[nH]sc2n3C2CC2)c1,0.004 µg/mL,–,2 µg/mL,–,26 µM,0.125 µg/mL,–
CN(C)c1ccc(-c2cc3c(cc2F)c(=O)c2c(=O)[nH]sc2n3C2CC2)cc1,0.001 µg/mL,–,4 µg/mL,–,51 µM,0.5 µg/mL,–
N#Cc1ccc(-c2cc3c(cc2F)c(=O)c2c(=O)[nH]sc2n3C2CC2)cc1,0.03 µg/mL,–,16 µg/mL,–,> 100 µM,1 µg/mL,–
Nc1cccc(-c2cc3c(cc2F)c(=O)c2c(=O)[nH]sc2n3C2CC2)c1,0.008 µg/mL,3.1 µM,8 µg/mL,10 µM,> 100 µM,0.004 µg/mL,–
Nc1cc(-c2cc3c(cc2F)c(=O)c2c(=O)[nH]sc2n3C2CC2)ccc1F,0.008 µg/mL,0.3 µM,0.5 µg/mL,10 µM,28 µM,0.125 µg/mL,–
Cc1ccc(-c2cc3c(cc2F)c(=O)c2c(=O)[nH]sc2n3C2CC2)cc1N,0.008 µg/mL,–,2 µg/mL,–,18 µM,0.125 µg/mL,–
NC(=O)c1cccc(-c2cc3c(cc2F)c(=O)c2c(=O)[nH]sc2n3C2CC2)c1,0.008 µg/mL,–,2 µg/mL,–,–,0.125 µg/mL,–
